{"source": "the RNAGym collection of RNA variant scans (doi:10.1002/anie.201605470)", "parents": {"B1": {"name": "Osa-1-4 twister ribozyme (parent)", "chain": "CCGCCUAACACUGCCAAUGCCGGUCCCAAGCCCGGAUAAAAGUGGAGGGGGCGG"}}, "data": [{"variants_of": "B1", "test": "self-cleavage, relative activity (ratio to wild type); higher = more cleavage; co-transcriptional", "in_short": "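A DNA template for a 54-nucleotide Oryza sativa twister ribozyme was synthesised with 97 % wild-type base and 1 % of each other base at the 48 positions downstream of the cleavage site. It was transcribed in vitro for 2 h at 37 °C, allowing co-transcriptional self-cleavage, then reverse-transcribed with a template-switching oligonucleotide, PCR-amplified and deep-sequenced. Cleavage status was scored from reads with or without upstream sequence. Relative activity is fraction cleaved normalised to wild type.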", "values": [{"variant": "CCGCCUAACACUGCCAAUGCCGAUCCCAAGCCCGGAUAAAAGUGGAGGGGGCGC", "self-cleavage": 0.21}, {"variant": "CCGCCUAACACUGCCAAUGCCGAUCCCAAGCCCGGAUAAAAGUGGAGGGGGCGU", "self-cleavage": 0.41}, {"variant": "CCGCCUAACACAGCCAAUGCCGAUCCCAAGCCCGGAUAAAAGUGGAGGGGGCGG", "self-cleavage": 0.1}, {"variant": "CCGCCUAACACCGCCAAUGCCGAUCCCAAGCCCGGAUAAAAGUGGAGGGGGCGG", "self-cleavage": 0.08}, {"variant": "CCGCCUAACACGGCCAAUGCCGAUCCCAAGCCCGGAUAAAAGUGGAGGGGGCGG", "self-cleavage": 0.07}, {"variant": "CCGCCUAACACUGCCAAAGCCGAUCCCAAGCCCGGAUAAAAGUGGAGGGGGCGG", "self-cleavage": 0.59}, {"variant": "CCGCCUAACACUGCCAACGCCGAUCCCAAGCCCGGAUAAAAGUGGAGGGGGCGG", "self-cleavage": 0.49}, {"variant": "CCGCCUAACACUGCCAAGGCCGAUCCCAAGCCCGGAUAAAAGUGGAGGGGGCGG", "self-cleavage": 0.38}, {"variant": "CCGCCUAACACUGCCAAUGCCGAACCCAAGCCCGGAUAAAAGUGGAGGGGGCGG", "self-cleavage": 0.09}, {"variant": "CCGCCUAACACUGCCAAUGCCGACCCCAAGCCCGGAUAAAAGUGGAGGGGGCGG", "self-cleavage": 0.05}, {"variant": "CCGCCUAACACUGCCAAUGCCGAGCCCAAGCCCGGAUAAAAGUGGAGGGGGCGG", "self-cleavage": 0.02}, {"variant": "CCGCCUAACACUGCCAAUGCCGAUCCCAAGCCCGGAAAAAAGUGGAGGGGGCGG", "self-cleavage": 0.77}, {"variant": "CCGCCUAACACUGCCAAUGCCGAUCCCAAGCCCGGACAAAAGUGGAGGGGGCGG", "self-cleavage": 0.72}, {"variant": "CCGCCUAACACUGCCAAUGCCGAUCCCAAGCCCGGAGAAAAGUGGAGGGGGCGG", "self-cleavage": 0.78}, {"variant": "CCGCCUAACACUGCCAAUGCCGAUCCCAAGCCCGGAUAAAAGAGGAGGGGGCGG", "self-cleavage": 0.1}, {"variant": "CCGCCUAACACUGCCAAUGCCGAUCCCAAGCCCGGAUAAAAGCGGAGGGGGCGG", "self-cleavage": 0.09}, {"variant": "CCGCCUAACACUGCCAAUGCCGAUCCCAAGCCCGGAUAAAAGGGGAGGGGGCGG", "self-cleavage": 0.09}, {"variant": "CCGCCUAACACUGCCAAUGCCGCUCCCAAGCCCGGAUAAAAGUGGAGGGGGCGG", "self-cleavage": 0.05}, {"variant": "CCGCCUAACACUGCCAAUGCCGCUCCCAAACCCGGAUAAAAGUGGAGGGGGCGG", "self-cleavage": 0.02}, {"variant": "CCGCCUAACACUGCCAAUGCCGCUCCCAACCCCGGAUAAAAGUGGAGGGGGCGG", "self-cleavage": 0.02}, {"variant": "CCGCCUAACACUGCCAAUGCCGCUCCCAAUCCCGGAUAAAAGUGGAGGGGGCGG", "self-cleavage": 0.02}, {"variant": "CCGCCUAACACUGCCAAUGCCGCUCCCAAGCCCAGAUAAAAGUGGAGGGGGCGG", "self-cleavage": 0.06}, {"variant": "CCGCCUAACACUGCCAAUGCCGCUCCCAAGCCCCGAUAAAAGUGGAGGGGGCGG", "self-cleavage": 0.04}, {"variant": "CCGCCUAACACUGCCAAUGCCGCUCCCAAGCCCUGAUAAAAGUGGAGGGGGCGG", "self-cleavage": 0.04}, {"variant": "CCGCCUAACACUGCCAAUGCCGCUCCCAAGCCCGAAUAAAAGUGGAGGGGGCGG", "self-cleavage": 0.04}, {"variant": "CCGCCUAACACUGCCAAUGCCGCUCCCAAGCCCGCAUAAAAGUGGAGGGGGCGG", "self-cleavage": 0.06}, {"variant": "CCGCCUAACACUGCCAAUGCCGCUCCCAAGCCCGUAUAAAAGUGGAGGGGGCGG", "self-cleavage": 0.04}, {"variant": "CCGCCUAACACUGCCAAUGCCGCUCCCAAGCCCGGAUAAAAAUGGAGGGGGCGG", "self-cleavage": 0.05}, {"variant": "CCGCCUAACACUGCCAAUGCCGCUCCCAAGCCCGGAUAAAACUGGAGGGGGCGG", "self-cleavage": 0.05}, {"variant": "CCGCCUAACACUGCCAAUGCCGCUCCCAAGCCCGGAUAAAAUUGGAGGGGGCGG", "self-cleavage": 0.02}, {"variant": "CCGCCUAACACUGCCAAUGCCGCUCCCAAGCCCGGAUAAAAGUAGAGGGGGCGG", "self-cleavage": 0.04}, {"variant": "CCGCCUAACACUGCCAAUGCCGCUCCCAAGCCCGGAUAAAAGUCGAGGGGGCGG", "self-cleavage": 0.04}, {"variant": "CCGCCUAACACUGCCAAUGCCGCUCCCAAGCCCGGAUAAAAGUUGAGGGGGCGG", "self-cleavage": 0.04}, {"variant": "CCGCCUAACACUGCCAAUGCCGCUCCCAAGCCCGGAUAAAAGUGAAGGGGGCGG", "self-cleavage": 0.04}, {"variant": "CCGCCUAACACUGCCAAUGCCGCUCCCAAGCCCGGAUAAAAGUGCAGGGGGCGG", "self-cleavage": 0.03}, {"variant": "CCGCCUAACACUGCCAAUGCCGCUCCCAAGCCCGGAUAAAAGUGUAGGGGGCGG", "self-cleavage": 0.03}, {"variant": "CCGCCUAACACUGCCAAUGCCGCUCCCAAGCCCGGAUAAAAGUGGAAGGGGCGG", "self-cleavage": 0.03}, {"variant": "CCGCCUAACACUGCCAAUGCCGCUCCCAAGCCCGGAUAAAAGUGGACGGGGCGG", "self-cleavage": 0.03}, {"variant": "CCGCCUAACACUGCCAAUGCCGCUCCCAAGCCCGGAUAAAAGUGGAUGGGGCGG", "self-cleavage": 0.03}, {"variant": "CCGCCUAACACUGCCAAUGCCGCUCCCAAGCCCGGAUAAAAGUGGAGAGGGCGG", "self-cleavage": 0.02}, {"variant": "CCGCCUAACACUGCCAAUGCCGCUCCCAAGCCCGGAUAAAAGUGGAGCGGGCGG", "self-cleavage": 0.02}, {"variant": "CCGCCUAACACUGCCAAUGCCGCUCCCAAGCCCGGAUAAAAGUGGAGUGGGCGG", "self-cleavage": 0.02}, {"variant": "CCGCCUAACACUGCCAAUGCCGCUCCCAAGCCCGGAUAAAAGUGGAGGAGGCGG", "self-cleavage": 0.03}, {"variant": "CCGCCUAACACUGCCAAUGCCGCUCCCAAGCCCGGAUAAAAGUGGAGGCGGCGG", "self-cleavage": 0.02}, {"variant": "CCGCCUAACACUGCCAAUGCCGCUCCCAAGCCCGGAUAAAAGUGGAGGUGGCGG", "self-cleavage": 0.03}, {"variant": "CCGCCUAACACUGCCAAUGCCGCUCCCAAGCCCGGAUAAAAGUGGAGGGAGCGG", "self-cleavage": 0.04}, {"variant": "CCGCCUAACACUGCCAAUGCCGCUCCCAAGCCCGGAUAAAAGUGGAGGGCGCGG", "self-cleavage": 0.04}, {"variant": "CCGCCUAACACUGCCAAUGCCGCUCCCAAGCCCGGAUAAAAGUGGAGGGUGCGG", "self-cleavage": 0.05}]}]}
